# ChEMBL document CHEMBL5154772, “Biological Investigation of a Water-Soluble Isoginkgetin-Phosphate Analogue, Targeting the Spliceosome with In Vivo Antitumor Activity” (J Med Chem, 2022)
# Activity calls are given as the source filed them. The rule behind the calls is not given here.
# Legend:
# Assay type in all cases: functional, cell-based
# MCA-205 = experiment: Induction of B3Z T-cell activation cocultured with mouse MCA-205 cells expressing SL8 epitope assessed as increase in intron-derived SL8 antigen presentation at 2 to 10 uM measured after 18 hrs; settings: dose 2-10 µM
# Outline: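 MCA205 cells transfected with YFP-Globin-SL8-intron plasmid (pCDNA3 empty-vector control). 24 h later, treated 18 h. Washed, then 5x10^4 cells co-cultured with 1x10^5 SL8/H-2Kb-specific B3Z CD8+ T-cell hybridoma for 18 h at 37 °C. Cells lysed, β-galactosidase read with 40 µM MUG substrate over 3 h at room temperature. Normalised to unspecific B3Z activation. At least three biological replicates, Student's t-test.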
# U2OS [1] = experiment: Antitumor immunity against human U2OS cells expressing CALR-GFP fusion protein assessed as accumulation CALR-GFP fusion protein at 3 uM measured upto 24 hrs by live cell microscopic analysis
# U2OS [2] = experiment: Antitumor immunity against human U2OS cells expressing HMGBI-GFP fusion protein assessed as accumulation HMGBI-GFP fusion protein at 3 uM measured upto 24 hrs by live cell microscopic analysis
# U2OS [3] = experiment: Antitumor immunity against human U2OS cells assessed as decrease in ATP by measuring reduction in quinacrine green fluorescence intensity at 3 uM pretreated for 24 hrs by live fluorescence microscopic analysis
SMILES,Activity (MCA-205),Activity (U2OS [1]),Activity (U2OS [2]),Activity (U2OS [3])
COc1cc(-c2ccc(=O)[nH]n2)ccc1OC(F)F,Active,–,–,–
O=C1c2c(O)ccc(O)c2C(=O)c2c(NCCNCCO)ccc(NCCNCCO)c21,–,Active,Active,Active
